Assay results taken from ChEMBL document CHEMBL3526048, “In vitro metabolism of rivoglitazone, a novel peroxisome proliferator-activated receptor γ agonist, in rat, monkey, and human liver microsomes and freshly isolated hepatocytes” (Drug Metab Dispos, 2011).

Experiments:
[1] = biological target: T1, UDP-glucuronosyltransferase 2B7 (Homo sapiens, UniProt P16662); assay: (§1) Activity of human UGT2B7 expressed in microsomes isolated from baculovirus infected insect cell assessed as enzyme-mediated 5-hydroxy-5-(4-((6-methoxy-1-methyl-1H-benzo[d]imidazol-2-yl)methoxy)benzyl)thiazolidine-2,4-dione formation at 20 uM after 4 hrs by radio-HPLC/LC-MS/MS analysis in presence of NADPH-generating system and NADPH-generating system/SAM in presence of UDPGA and UDPGA/SAM; format: ADME
T1 sequence (P16662 whole entry): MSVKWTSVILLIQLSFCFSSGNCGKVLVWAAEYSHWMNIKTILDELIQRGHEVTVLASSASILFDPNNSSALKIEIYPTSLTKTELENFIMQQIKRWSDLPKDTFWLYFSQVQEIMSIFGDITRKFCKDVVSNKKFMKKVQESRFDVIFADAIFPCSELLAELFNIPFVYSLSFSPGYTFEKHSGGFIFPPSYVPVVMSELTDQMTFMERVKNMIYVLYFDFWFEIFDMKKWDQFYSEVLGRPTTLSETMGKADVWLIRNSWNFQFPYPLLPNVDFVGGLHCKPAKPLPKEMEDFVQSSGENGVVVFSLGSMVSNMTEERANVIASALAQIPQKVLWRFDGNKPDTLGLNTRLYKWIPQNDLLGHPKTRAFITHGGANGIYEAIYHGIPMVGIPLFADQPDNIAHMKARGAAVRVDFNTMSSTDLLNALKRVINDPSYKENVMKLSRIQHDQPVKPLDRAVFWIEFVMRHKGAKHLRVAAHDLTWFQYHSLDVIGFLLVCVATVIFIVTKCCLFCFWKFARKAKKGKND

[2] = biological target: T2, UDP-glucuronosyltransferase 1A3 (Homo sapiens, UniProt P35503); assay: Activity of human UGT1A3 expressed in microsomes isolated from baculovirus infected insect cell assessed as enzyme-mediated 5-(4-((6-methoxy-1H-benzo[d]imidazol-2-yl)methoxy)benzyl)thiazolidine-2,4-dione formation at 20 uM after 4 hrs by radio-HPLC/LC-MS/MS analysis in presence of NADPH-generating system and NADPH-generating system/SAM in presence of UDPGA and UDPGA/SAM; format: ADME
T2 sequence (P35503 whole entry): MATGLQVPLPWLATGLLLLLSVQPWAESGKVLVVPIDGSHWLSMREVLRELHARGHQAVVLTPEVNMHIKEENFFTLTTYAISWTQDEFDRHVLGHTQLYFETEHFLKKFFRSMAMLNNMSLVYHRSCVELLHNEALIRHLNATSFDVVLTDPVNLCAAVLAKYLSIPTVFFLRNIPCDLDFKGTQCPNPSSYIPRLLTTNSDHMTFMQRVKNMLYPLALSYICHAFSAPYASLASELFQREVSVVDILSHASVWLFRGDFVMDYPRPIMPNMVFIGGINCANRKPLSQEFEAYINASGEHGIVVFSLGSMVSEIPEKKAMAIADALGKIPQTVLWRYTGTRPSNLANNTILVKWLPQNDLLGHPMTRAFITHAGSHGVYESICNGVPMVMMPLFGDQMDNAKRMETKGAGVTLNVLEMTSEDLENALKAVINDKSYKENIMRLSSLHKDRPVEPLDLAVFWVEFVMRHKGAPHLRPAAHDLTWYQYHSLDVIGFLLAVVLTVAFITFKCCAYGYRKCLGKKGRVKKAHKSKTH

Cytochrome P450 2C8 = biological target: T3, Cytochrome P450 2C8 (Homo sapiens, UniProt P10632); assay: Activity of human CYP2C8 expressed in microsomes isolated from baculovirus infected insect cell assessed as enzyme-mediated 3-(4-((6-methoxy-1-methyl-1H-benzo[d]imidazol-2-yl)methoxy)phenyl)-2-(methylthio)propanoic acid formation at 20 uM after 2 hrs by radio-HPLC/LC-MS/MS analysis in presence of NADPH-generating system/SAM and UDPGA/SAM; format: ADME
T3 sequence (P10632 whole entry): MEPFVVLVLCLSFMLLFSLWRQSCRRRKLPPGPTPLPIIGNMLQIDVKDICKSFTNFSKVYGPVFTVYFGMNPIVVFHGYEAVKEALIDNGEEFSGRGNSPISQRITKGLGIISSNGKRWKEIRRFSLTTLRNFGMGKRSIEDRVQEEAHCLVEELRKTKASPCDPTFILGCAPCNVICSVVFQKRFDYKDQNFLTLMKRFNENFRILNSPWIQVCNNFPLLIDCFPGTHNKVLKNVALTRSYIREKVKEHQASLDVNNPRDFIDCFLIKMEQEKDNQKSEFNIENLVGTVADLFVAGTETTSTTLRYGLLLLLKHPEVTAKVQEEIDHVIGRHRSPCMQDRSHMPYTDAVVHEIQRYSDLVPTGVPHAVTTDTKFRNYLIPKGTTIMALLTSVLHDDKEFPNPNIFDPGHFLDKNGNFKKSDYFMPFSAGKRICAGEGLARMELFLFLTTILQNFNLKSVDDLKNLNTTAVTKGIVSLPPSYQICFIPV

[3] = Drug metabolism in human hepatocytes assessed as formation of 3-(4-((6-methoxy-1-methyl-1H-benzo[d]imidazol-2-yl)methoxy)phenyl)-2-(methylthio)propanoic acid at 30 uM after 3 hrs by radio-HPLC/LC-MS/MS analysis in presence of NADPH-generating system/SAM and UDPGA/SAM; format: ADME, cell-based, Hepatocyte
Cytochrome P450 2C19 = Cytochrome P450 2C19 (Homo sapiens, UniProt P33261); assay: as §1, with “human CYP2C19” for “human UGT2B7”, “after 2” for “after 4”, “system/SAM” for “system/SAM in presence of UDPGA and UDPGA/SAM”; format: ADME
Chain of Cytochrome P450 2C19 (P33261 whole entry): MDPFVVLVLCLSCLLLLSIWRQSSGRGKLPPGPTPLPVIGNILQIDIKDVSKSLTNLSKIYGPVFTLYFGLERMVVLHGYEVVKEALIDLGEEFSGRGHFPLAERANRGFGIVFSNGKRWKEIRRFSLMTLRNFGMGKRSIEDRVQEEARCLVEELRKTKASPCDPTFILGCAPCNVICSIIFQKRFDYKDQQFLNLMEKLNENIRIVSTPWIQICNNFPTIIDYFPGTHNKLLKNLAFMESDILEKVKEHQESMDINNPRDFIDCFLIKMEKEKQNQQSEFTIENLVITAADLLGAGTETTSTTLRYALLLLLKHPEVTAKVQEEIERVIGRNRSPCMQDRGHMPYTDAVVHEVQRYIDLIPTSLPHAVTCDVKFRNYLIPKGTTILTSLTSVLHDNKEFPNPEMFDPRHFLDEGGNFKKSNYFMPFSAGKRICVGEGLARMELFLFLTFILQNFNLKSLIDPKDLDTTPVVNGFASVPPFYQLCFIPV
Outline: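 Baculovirus/insect-cell microsomes expressing single human CYPs, 1 mg/ml protein, with 50 mM potassium phosphate (pH 7.4) or 100 mM Tris-HCl (pH 7.5). NADPH-generating system: 2 mM NADP⁺, 20 mM glucose 6-phosphate, 2 units/ml G6PDH, 10 mM MgCl₂. [¹⁴C]rivoglitazone at 20 μM, 2 h at 37°C with shaking. Control used insect-cell control supersomes. Stopped with acetonitrile; supernatant concentrated under nitrogen; metabolites analysed by radio-HPLC, LC-MS and LC-MS/MS.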

Cytochrome P450 3A5 = Cytochrome P450 3A5 (Homo sapiens, UniProt P20815); assay: as §1, with “human CYP3A5” for “human UGT2B7”, “after 2” for “after 4”, “system/SAM” for “system/SAM in presence of UDPGA and UDPGA/SAM”; format: ADME
Chain of Cytochrome P450 3A5 (P20815 whole entry): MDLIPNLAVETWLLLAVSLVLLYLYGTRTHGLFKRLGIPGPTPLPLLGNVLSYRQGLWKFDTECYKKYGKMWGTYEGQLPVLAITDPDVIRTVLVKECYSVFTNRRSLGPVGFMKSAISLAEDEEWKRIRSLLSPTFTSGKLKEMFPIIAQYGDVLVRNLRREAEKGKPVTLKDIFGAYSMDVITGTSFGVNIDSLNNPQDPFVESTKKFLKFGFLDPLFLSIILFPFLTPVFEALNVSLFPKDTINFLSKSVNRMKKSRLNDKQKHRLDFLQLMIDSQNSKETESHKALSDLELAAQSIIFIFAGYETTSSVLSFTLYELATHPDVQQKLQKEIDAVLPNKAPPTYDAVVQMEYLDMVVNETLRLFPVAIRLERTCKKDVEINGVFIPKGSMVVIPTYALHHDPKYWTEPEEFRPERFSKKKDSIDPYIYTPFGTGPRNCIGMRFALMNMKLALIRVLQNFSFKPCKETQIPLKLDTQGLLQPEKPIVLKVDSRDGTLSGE
Outline: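 cDNA-expressed human CYP3A5 in baculovirus-insect-cell microsomes (1 mg/ml protein) was incubated with [¹⁴C]rivoglitazone (20 μM) in 50 mM potassium phosphate (pH 7.4) or 100 mM Tris-HCl (pH 7.5). NADPH-generating system: 2 mM NADP⁺, 20 mM glucose 6-phosphate, 2 units/ml G6PDH, 10 mM MgCl₂. Incubation ran 2 h at 37°C with shaking; insect-cell control supersomes served as control. Acetonitrile stop, supernatant concentrated, then radio-HPLC, LC-MS and LC-MS/MS.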

Liver microsome = assay: Drug metabolism in Sprague-Dawley rat liver microsomes assessed as formation of (2S,3S,4S,5R,6R)-3,4,5-trihydroxy-6-(5-(4-((6-methoxy-1-methyl-1H-benzo[d]imidazol-2-yl)methoxy)benzyl)-2,4-dioxothiazolidin-3-yl)tetrahydro-2H-pyran-2-carboxylic acid at 20 uM after 4 hrs by radio-HPLC/LC-MS/MS analysis in presence of UDPGA and UDPGA/SAM; format: ADME

Compound: COc1ccc2nc(COc3ccc(C[14CH]4SC(=O)NC4=O)cc3)n(C)c2c1.Cl (racemic)
- Drug metabolism [1]: metabolite_not_detected
- Drug metabolism [2]: metabolite_not_detected
- Drug metabolism (Cytochrome P450 2C8): metabolite_not_detected
- Drug metabolism [3]: metabolite_not_detected
- Drug metabolism (Cytochrome P450 2C19): metabolite_detected
- Drug metabolism (Cytochrome P450 3A5): metabolite_detected
- Drug metabolism (Liver microsome): metabolite_detected
